Data reported in ChEMBL document CHEMBL4325860, “Synthesis of novel 2-(1-adamantanylcarboxamido)thiophene derivatives. Selective cannabinoid type 2 (CB2) receptor agonists as potential agents for the treatment of skin inflammatory disease” (Eur J Med Chem, 2019).
pEC50, pKi: −log10 of the molar value. The source made the active and inactive calls. No cut-off for these calls is given here.

Assays:
Cannabinoid receptor 1 = Cannabinoid receptor 1 (Homo sapiens, UniProt P21554); experiment: Displacement of [3H]CP55940 from recombinant human CB1R expressed in HEK293 cell membranes measured after 90 mins
Sequence of Cannabinoid receptor 1 (P21554 whole entry): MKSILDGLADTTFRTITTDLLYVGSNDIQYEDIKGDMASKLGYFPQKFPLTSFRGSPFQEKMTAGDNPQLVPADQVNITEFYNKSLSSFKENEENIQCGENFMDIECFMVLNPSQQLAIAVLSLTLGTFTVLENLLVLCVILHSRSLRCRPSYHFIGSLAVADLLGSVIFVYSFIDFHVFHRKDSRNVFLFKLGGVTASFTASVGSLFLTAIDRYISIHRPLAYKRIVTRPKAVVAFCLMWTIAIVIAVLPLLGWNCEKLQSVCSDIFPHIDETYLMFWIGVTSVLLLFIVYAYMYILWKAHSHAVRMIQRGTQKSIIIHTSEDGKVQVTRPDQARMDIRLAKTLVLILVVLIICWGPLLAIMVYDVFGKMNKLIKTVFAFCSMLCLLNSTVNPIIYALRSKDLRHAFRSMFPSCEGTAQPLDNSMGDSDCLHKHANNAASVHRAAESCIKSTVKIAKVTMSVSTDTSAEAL

[1] = target: Cannabinoid receptor 1 (CB1R) (Homo sapiens, UniProt P21554); experiment: Displacement of [3H]CP55940 from recombinant human CB1R expressed in HEK293 cell membranes at 10 uM measured after 90 mins relative to control; settings: membranes of HEK293 cells expressing recombinant human CB1R, probe [3H]CP55940
Sequence of Cannabinoid receptor 1 (CB1R) (P21554 whole entry): as above

Homo sapiens = organism: Homo sapiens; experiment: Selectivity index, ratio of Ki for displacement of [3H]CP55940 from recombinant human CB1R expressed in HEK293 cell membranes to Ki for displacement of [3H]CP55940 from recombinant human CB2R expressed in HEK293 cell membranes
Summary of the method: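 Competition binding on membranes of HEK cells transfected with human CB1R or CB2R, radioligand [³H]CP-55,940. Ki from at least three separate experiments run in duplicate, reported as mean. Selectivity index = Ki(CB1R)/Ki(CB2R).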

Cannabinoid receptor 2 [2] = target: T1, Cannabinoid receptor 2 (Homo sapiens, UniProt P34972); experiment: Displacement of [3H]CP55940 from recombinant human CB2R expressed in HEK293 cell membranes measured after 90 mins
T1 sequence (P34972 whole entry): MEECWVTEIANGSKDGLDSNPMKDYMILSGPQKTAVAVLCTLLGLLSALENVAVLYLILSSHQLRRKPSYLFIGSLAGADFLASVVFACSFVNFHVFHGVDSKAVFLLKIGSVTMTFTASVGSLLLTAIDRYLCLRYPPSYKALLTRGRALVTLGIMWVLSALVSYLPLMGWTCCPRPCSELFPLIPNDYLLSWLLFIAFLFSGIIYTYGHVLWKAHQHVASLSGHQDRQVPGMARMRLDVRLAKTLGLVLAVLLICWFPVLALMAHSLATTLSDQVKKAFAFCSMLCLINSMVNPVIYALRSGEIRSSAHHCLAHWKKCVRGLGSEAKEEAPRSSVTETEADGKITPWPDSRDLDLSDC

Cannabinoid receptor 2 [3] = target: T1, Cannabinoid receptor 2; experiment: Displacement of [3H]CP55940 from recombinant human CB2R expressed in HEK293 cell membranes at 10 uM measured after 90 mins relative to control
Cannabinoid receptor 2 [4] = target: T1, Cannabinoid receptor 2; experiment: Agonist activity at recombinant human CB2R expressed in CHOK1 cells assessed as inhibition of NKH477-stimulated intracellular cAMP levels preincubated for 15 mins followed by CB2R agonist JWH133 addition and measured after 30 mins by chemiluminescent assay; format: functional, cell-based
Cannabinoid receptor 2 [5] = target: T1, Cannabinoid receptor 2; experiment: Activity at recombinant human CB2R expressed in CHOK1 cells assessed as effect on basal intracellular cAMP levels at higher concentration measured after 30 mins by chemiluminescent assay; format: functional, cell-based
Cannabinoid receptor 2 [6] = target: T1, Cannabinoid receptor 2; experiment: Agonist activity at recombinant human CB2R expressed in CHOK1 cells assessed as inhibition of NKH477-stimulated intracellular cAMP levels after 30 mins by chemiluminescent assay; format: functional, cell-based
Summary of the method: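 cAMP Hunter enzyme fragment complementation assay with chemiluminescent detection, in stable CHO cells expressing human CB2R, stimulated with NKH-477. Concentration-response curves. Response normalized with NKH-477 alone as 100%. Mean ± SEM of three independent experiments run in triplicate.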

HaCaT [7] = experiment: Antiinflammatory activity in human HaCaT cells assessed as inhibition of polyinosinic polycytidylic acid-stimulated MCP2 release at 10 uM measured after 6 hrs in presence of CB2R antagonist AM630 by ELISA; format: functional, cell-based
Summary of the method: (§1)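 HaCaT keratinocytes stimulated with poly-(I:C) at 100 µg/mL. MCP-2 release measured with test agent at 10 µM, alone or co-incubated with the CB2R antagonist AM630 at 0.1 µM.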

HaCaT [8] = experiment: Antiinflammatory activity in human HaCaT cells assessed as inhibition of polyinosinic polycytidylic acid-stimulated MCP2 release at 10 uM measured after 6 hrs by ELISA; format: functional, cell-based; summary of the method: as §1

SMILES | pKi (Cannabinoid receptor 1) | inhibition at 1.5 h, 10 µM [1] [%] | Ratio Ki (Homo sapiens) | pKi (Cannabinoid receptor 2 [2]) | inhibition (Cannabinoid receptor 2 [3]) [%] | inhibition (Cannabinoid receptor 2 [4]) | Activity (Cannabinoid receptor 2 [5]) | pEC50 (Cannabinoid receptor 2 [6]) | inhibition (HaCaT [7]) | inhibition (HaCaT [8])
COC(=O)c1c(NC(=O)N2CCCCC2)sc2c1CCCC2 | < 5.00 | < 50 | > 51 | 6.71 | > 50 |  |  |  |  | 
COC(=O)c1cc(C)sc1NC(=O)C12CC3CC(CC(C3)C1)C2 | < 5.00 | < 50 | > 433 | 7.64 | > 50 |  |  |  |  | 
COc1ccc(C(=O)c2c(C)n(CCN3CCOCC3)c3cc(I)ccc23)cc1 |  | < 50 |  |  | > 50 |  |  |  |  | 
COC(=O)c1[nH]ccc1NC(=O)C12CC3CC(CC(C3)C1)C2 | < 5.00 | < 50 | > 4 | 5.67 | > 50 |  |  |  |  | 
CCCCCc1sc(NC(=O)C23CC4CC(CC(C4)C2)C3)c(C(=O)OC)c1-c1ccccc1 | 6.29 | < 50 | 65 | 8.10 | > 50 |  |  |  |  | 
COC(=O)c1nn(C)cc1NC(=O)C12CC3CC(CC(C3)C1)C2 | < 5.00 | < 50 | > 11 | 6.07 | > 50 |  |  |  |  | 
COC(=O)c1c(NC(=O)NC23CC4CC(CC(C4)C2)C3)sc2c1CCCC2 | < 5.00 | < 50 | > 477 | 7.68 | > 50 |  |  |  |  | 
COC(=O)c1c(NC(=O)N2CCOCC2)sc2c1CCCC2 | < 5.00 | < 50 | > 4 | 5.60 | > 50 |  |  |  |  | 
COC(=O)c1cc(-c2ccccc2)sc1NC(=O)C12CC3CC(CC(C3)C1)C2 | < 5.00 | < 50 | > 1540 | 8.19 | > 50 |  |  |  |  | 
CCCCc1sc(NC(=O)C23CC4CC(CC(C4)C2)C3)c(C(=O)OC)c1C | 7.23 | < 50 | 34 | 8.76 | > 50 | inactive | inactive | 5.95 |  | 
COC(=O)c1c(NC(=O)C23CC4CC(CC(C4)C2)C3)sc2c1CCS(=O)(=O)C2 | < 5.00 | < 50 | > 6 | 5.78 | > 50 |  |  |  |  | 
COC(=O)c1c(NC(=O)Oc2ccccc2)sc2c1CCCC2 | < 5.00 | < 50 | > 41 | 6.61 | > 50 |  |  |  |  | 
COC(=O)c1c(NC(=O)C23CC4CC(CC(C4)C2)C3)sc2c1CCCC2 | < 5.00 | < 50 | > 1970 | 8.29 | > 50 | inactive | inactive | 5.82 |  | 
COC(=O)c1c(NC(=O)C23CC4CC(CC(C4)C2)C3)cnn1C | < 5.00 | < 50 | > 9 | 5.97 | > 50 |  |  |  |  | 
COC(=O)c1c(-c2ccccc2)csc1NC(=O)C12CC3CC(CC(C3)C1)C2 | < 5.00 | < 50 | > 285 | 7.46 | > 50 |  |  |  |  | 
CCc1sc(NC(=O)C23CC4CC(CC(C4)C2)C3)c(C(=O)OC)c1C | 5.67 | < 50 | 358 | 8.23 | > 50 | inactive |  | 6.43 |  | 
CCc1c(C)sc(NC(=O)c2ccc(Cl)cc2)c1C(=O)OC | < 5.00 | < 50 | > 16 | 6.21 | > 50 |  |  |  |  | 
Cc1ccc(Cn2nc(C(=O)N[C@@H]3C(C)(C)[C@@H]4CC[C@@]3(C)C4)cc2-c2ccc(Cl)c(C)c2)cc1 |  | < 50 |  |  |  |  |  |  |  | 
COC(=O)c1c(NC(=O)C23CC4CC(CC(C4)C2)C3)sc2c1CCSC2 | < 5.00 | < 50 | > 197 | 7.29 | > 50 |  |  |  |  | 
CCc1c(C)sc(NC(=O)C23CC4CC(CC(C4)C2)C3)c1C(=O)OC | 6.73 | < 50 | 75 | 8.61 | > 50 | inactive |  | 6.71 | inactive | Active
CCCc1cc(C(=O)OC)c(NC(=O)C23CC4CC(CC(C4)C2)C3)s1 | 5.87 | < 50 | 186 | 8.14 | > 50 |  |  |  |  | 
CCc1c(C)sc(NC(=O)c2ccc(F)cc2)c1C(=O)OC | < 5.00 | < 50 | > 20 | 6.30 | > 50 |  |  |  |  | 
COC(=O)c1ccsc1NC(=O)C12CC3CC(CC(C3)C1)C2 | < 5.00 | < 50 | > 68 | 5.88 | > 50 |  |  |  |  | 
COC(=O)c1c(NC(=O)C23CC4CC(CC(C4)C2)C3)sc(C)c1C | < 5.00 | < 50 | > 1080 | 8.03 | > 50 | inactive |  | 6.50 |  | 
CCCc1c(C)sc(NC(=O)C23CC4CC(CC(C4)C2)C3)c1C(=O)OC |  | < 50 | 257 |  | > 50 |  |  |  |  | 
COC(=O)c1cccnc1NC(=O)C12CC3CC(CC(C3)C1)C2 | < 5.00 | < 50 | > 8 | 5.91 | > 50 |  |  |  |  | 
COC(=O)c1c(C)noc1NC(=O)C12CC3CC(CC(C3)C1)C2 | < 5.00 | < 50 | > 154 | 7.19 | > 50 |  |  |  |  | 
